Measurements reported in ChEMBL document CHEMBL1122426, “Radioiodine-labeled N,N-dimethyl-N'-(2-hydroxy-3-alkyl-5-iodobenzyl)-1,3-propanediamines for brain perfusion imaging” (J Med Chem, 1983).

What was measured:
Rattus norvegicus [1] = species: Rattus norvegicus; assay: Effect of specific activity of compound on biodistribution in rats blood 1 hr after injection at the dose of 2.5 mg value expressed in average % dose per organ; value may range from 0.58 to 0.71; type: ADME, organism-based; conditions: in vivo
Procedure, shortened: (§1)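 Rats received an intravenous injection of the I-125 labeled diamine with added unlabeled carrier (6.25, 2.5, 0.25 or 0.025 mg per dose). At 1 h, organs were counted. Percent dose per organ came from comparing tissue radioactivity with diluted aliquots of the injected dose. Values are the average and range of 3 rats. Brain/blood ratio was taken from % dose per gram, calculated using mean organ weights (brain 1.65 g; blood 18 g).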

Rattus norvegicus [2] = species: Rattus norvegicus; assay: Effect of specific activity of compound on biodistribution in rats blood 1 hr after injection at the dose of 6.25 mg value expressed in average % dose per organ; value may range from 0.55 to 0.64; type: ADME, organism-based; conditions: in vivo; procedure, shortened: as §1
Rattus norvegicus [3] = assay: Biodistribution of I-125 labeled compound in rat blood, 1 hr after intravenous injection. value expressed in average % dose per organ; value may range from 0.92 to 1.31; type: ADME, organism-based; conditions: in vivo
Rattus norvegicus [4] = species: Rattus norvegicus; assay: Effect of specific activity of compound on biodistribution in rats brain 1 hr after injection at the dose of 2.5 mg value expressed in average % dose per organ; value may range from 2.13 to 2.36; type: ADME, organism-based; conditions: in vivo; procedure, shortened: as §1
Rattus norvegicus [5] = species: Rattus norvegicus; assay: Effect of specific activity of compound on biodistribution in rats brain after injection at the dose of 0.025 mg value expressed in average % dose per organ; value may range from 1.39 to 1.56; type: ADME, organism-based; conditions: in vivo; procedure, shortened: as §1
Rattus norvegicus [6] = species: Rattus norvegicus; assay: Effect of specific activity of compound on biodistribution in rats heart 1 hr after injection at the dose of 0.25 mg value expressed in average % dose per organ 0.69 to 0.74; type: ADME, organism-based; conditions: in vivo; procedure, shortened: as §1
Rattus norvegicus [7] = species: Rattus norvegicus; assay: Effect of specific activity of compound on biodistribution in rats lungs 1 hr after injection at the dose of 2.5 mg value expressed in average % dose per organ; value may range from 5.89 to 8.67; type: ADME, organism-based, Lung; conditions: in vivo; procedure, shortened: as §1
Rattus norvegicus [8] = species: Rattus norvegicus; assay: Effect of specific activity of compound on biodistribution in rats lungs after injection at the dose of 0.025 mg value expressed in average % dose per organ; value may range from 12.0 to 14.5; type: ADME, organism-based, Lung; conditions: in vivo; procedure, shortened: as §1
Rattus norvegicus [9] = species: Rattus norvegicus; assay: Effect of specific activity of compound on biodistribution in rats muscle 1 hr after injection at the dose of 0.25 mg value expressed in average % dose per organ; value may range from 11.0 to 13.4; type: ADME, organism-based, Muscle tissue; conditions: in vivo; procedure, shortened: as §1
Rattus norvegicus [10] = species: Rattus norvegicus; assay: Effect of specific activity of compound on biodistribution in rats muscle 1 hr after injection at the dose of 6.25 mg value expressed in average % dose per organ; value may range from 11.5 to 12.9; type: ADME, organism-based, Muscle tissue; conditions: in vivo; procedure, shortened: as §1
Rattus norvegicus [11] = species: Rattus norvegicus; assay: Effect of specific activity of compound on biodistribution in rats thyroid 1 hr after injection at the dose of 0.25 mg value expressed in average % dose per organ; value may range from 0.17 to 0.19; type: ADME, organism-based, Thyroid gland; conditions: in vivo; procedure, shortened: as §1
Rattus norvegicus [12] = assay: Biodistribution of I-125 labeled compound in rat heart, 2 min after intravenous injection. value expressed in average % dose per organ; value may range from 3.03 to 3.55; type: ADME, organism-based; conditions: in vivo
Rattus norvegicus [13] = assay: Biodistribution of I-125 labeled compound in rat liver, 1 hr after intravenous injection. value expressed in average % dose per organ; value may range from 6.22 to 7.81; type: ADME, organism-based; conditions: in vivo
Rattus norvegicus [14] = species: Rattus norvegicus; assay: Effect of specific activity of compound on biodistribution in rats thyroid after injection at the dose of 0.025 mg value expressed in average % dose per organ; value may range from 0.15 to 0.17; type: ADME, organism-based, Thyroid gland; conditions: in vivo; procedure, shortened: as §1
Rattus norvegicus [15] = assay: Biodistribution of I-125 labeled compound in rat liver, 2 min after intravenous injection. value expressed in average % dose per organ; value may range from 7.90 to 10.6; type: ADME, organism-based; conditions: in vivo
Rattus norvegicus [16] = assay: Biodistribution of I-125 labeled compound in rat thyroid, 1 hr after intravenous injection. value expressed in average % dose per organ; value may range from 0.17 to 0.23; type: ADME, organism-based, Thyroid gland; conditions: in vivo
Rattus norvegicus [17] = species: Rattus norvegicus; assay: Effect of specific activity of compound on biodistribution in rats blood 1 hr after injection at the dose of 0.025 mg value expressed in average % dose per organ; value may range from 0.84 to 0.99; type: ADME, organism-based; conditions: in vivo
Rattus norvegicus [18] = species: Rattus norvegicus; assay: Effect of specific activity of compound on biodistribution in rats heart 1 hr after injection at the dose of 2.5 mg value expressed in average % dose per organ; value may range from 0.34 to 0.42; type: ADME, organism-based; conditions: in vivo; procedure, shortened: as §1
Rattus norvegicus [19] = species: Rattus norvegicus; assay: Effect of specific activity of compound on biodistribution in rats heart 1 hr after injection at the dose of 6.25 mg value expressed in average % dose per organ; value may range from 0.30 to 0.36; type: ADME, organism-based; conditions: in vivo; procedure, shortened: as §1
Rattus norvegicus [20] = species: Rattus norvegicus; assay: Effect of specific activity of compound on biodistribution in rats heart after injection at the dose of 0.025 mg value expressed in average % dose per organ; value may range from 0.98 to 1.02; type: ADME, organism-based; conditions: in vivo; procedure, shortened: as §1
Rattus norvegicus [21] = species: Rattus norvegicus; assay: Distribution coefficient at pH 7.0 in rat; type: ADME, organism-based
Procedure, shortened: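 Octanol/buffer partition: I-125 labeled diamine mixed with 3 g each of 1-octanol and 0.1 M phosphate buffer at pH 7.0 or 7.4, vortexed 3× 1 min, centrifuged 5 min. Two 0.5 g samples of each layer counted. Value is cpm/g octanol over cpm/g buffer, usually repeated three times.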

Rattus norvegicus [22] = species: Rattus norvegicus; assay: Effect of specific activity of compound on biodistribution in rats brain to blood ratio after injection at the dose of 0.025 mg value expressed in % dose per gram ratio; type: ADME, organism-based; procedure, shortened: as §1
Rattus norvegicus [23] = assay: Biodistribution of I-125 labeled compound in rat lungs, 1 hr after intravenous injection. value expressed in average % dose per organ; value may range from 10.6 to 15.1; type: ADME, organism-based, Lung; conditions: in vivo
[24] = Biodistribution of […] compound in a monkey blood. 1 hr after intravenous injection. the value expressed in%dose/organ; type: ADME, organism-based; conditions: simiiformes, in vivo
Procedure, shortened: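 Monkey sedated with ketamine and anesthetized with nembutal, then given ~100 μCi [125I] label (~7 mCi/mg) intravenously. Killed 1 h later by nembutal overdose. Organs dissected, weighed and counted. % dose per organ found against diluted injected-dose aliquots; % dose per gram also reported; brain/blood from per-gram values. Single animal.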

Rattus norvegicus [25] = assay: Biodistribution of I-125 labeled compound in rat brain to blood ratio, 1 hr after intravenous injection. value expressed in % dose per gram ratio; type: ADME, organism-based
Procedure, shortened: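 Rats given I-125 diamine iv; tissue activity at 2 min or 1 h compared with diluted injected-dose aliquots. % dose per gram approximated as % dose per organ divided by mean organ weight (brain 1.65 g; blood 18 g). Ratio taken from the per-gram values.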

[26] = Biodistribution of [125I]- compound in a monkey lungs.1h after intravenous injection. the value expressed in %dose/gram; conditions: simiiformes, in vivo
[27] = Biodistribution of [125I]- compound in a monkey bone. 1 hr after intravenous injection. the value expressed in %dose/gram; conditions: simiiformes, in vivo
[28] = Biodistribution of [125I]- compound in a monkey brain. 1 hr after intravenous injection. the value expressed in %dose/gram; conditions: simiiformes, in vivo
[29] = Biodistribution of [125I]- compound in a monkey liver. 1 hr after intravenous injection. the value expressed in %dose/gram; conditions: simiiformes, in vivo
[30] = Biodistribution of [125I]- compound in a monkey kidneys. 1 hr after intravenous injection. the value expressed in %dose/gram; conditions: simiiformes, in vivo

## Cc1cc(I)cc(CNCCCN(C)C)c1O
Rattus norvegicus [1]
  Average dose per organ: 0.65%
Rattus norvegicus [2]
  Average dose per organ: 0.61%
Rattus norvegicus [3]
  Average dose per organ: 1.1%
Rattus norvegicus [4]
  Average dose per organ: 2.21%
Rattus norvegicus [5]
  Average dose per organ: 1.47%
Rattus norvegicus [6]
  Average dose per organ: 0.72%
Rattus norvegicus [7]
  Average dose per organ: 6.87%
Rattus norvegicus [8]
  Average dose per organ: 12.8%
Rattus norvegicus [9]
  Average dose per organ: 12.1%
Rattus norvegicus [10]
  Average dose per organ: 12.3%
Rattus norvegicus [11]
  Average dose per organ: 0.17%
Rattus norvegicus [12]
  Average dose per organ: 3.23%
Rattus norvegicus [13]
  Average dose per organ: 7.14%
Rattus norvegicus [14]
  Average dose per organ: 0.16%
Rattus norvegicus [15]
  Average dose per organ: 9.51%
Rattus norvegicus [16]
  Average dose per organ: 0.19%
Rattus norvegicus [17]
  Average dose per organ: 0.91%
Rattus norvegicus [18]
  Average dose per organ: 0.38%
Rattus norvegicus [19]
  Average dose per organ: 0.33%
Rattus norvegicus [20]
  Average dose per organ: 1%
Rattus norvegicus [21]
  Distribution coefficient: 3.39
Rattus norvegicus [22]
  Ratio: 17.6%
Rattus norvegicus [23]
  Average dose per organ: 11.7%
[24]
  Dose per organ: 1.23%
Rattus norvegicus [25]
  Ratio: 19.7%
[26]
  Dose/g: 1.05%
[27]
  Dose/g: 0.00168%
[28]
  Dose/g: 0.0349%
[29]
  Dose/g: 0.149%
[30]
  Dose/g: 0.602%
